The list is not random: actives were taken first. Their share in the collection is about 0.74%.
G6PDH CS: inhibits Leuconostoc G6PDH, flagging false hits in G6PDH-based assays. Purified L. mesenteroides G6PDH, diaphorase/resazurin coupled fluorescence, 45 min. inhibition, % at 5 µM. 200,000 compounds, 0.12% hits. AID 1020; in the data active = inhibition above about 50%
Diaph inh CS: inhibits diaphorase or chemically oxidizes, flagging diaphorase assay artifacts. inhibition, % at 20 µM. 190,000 compounds, 0.69% hits. diaphorase resazurin-to-resorufin fluorescence, NADH, 16 min; bacterial (C. kluyveri) enzyme, not human;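 active = primary screen inhibition at 20 µM above a set limit, cut at about 50% in these data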;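 also: plate controls were DMSO with full reaction for no effect and wells lacking NADH for full effect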
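Test system: diaphorase enzyme from Clostridium kluyveri; amount: diaphorase at 0.14 U/mL in enzyme working solution; detection: fluorescence of resorufin formed from resazurin, Ex 544/Em 590 nm; times: reaction incubation of 16 min at room temperature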
Arbovirus inh: blocks arbovirus infection; arbovirus infection cell-based antiviral screen; inhibition, % at 10 µM; 200,000 compounds, 0.37% hits; AID 1251; in the data active = inhibition above about 30%
HKDC1 inhibitor: HKDC1 (human) hexokinase inhibition; 340,000 compounds, 0.16% hits; recombinant HKDC1, G6PDH/diaphorase resazurin coupled fluorescence; Q2TB90; inhibition, % at 20 µM;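 active = inhibition above about 35% when tested at 20 µM, limit read from the data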;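 also: plate controls were DMSO wells with enzyme for no effect and DMSO wells lacking enzyme for full effect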
Target sequence (Q2TB90 whole entry, looked up): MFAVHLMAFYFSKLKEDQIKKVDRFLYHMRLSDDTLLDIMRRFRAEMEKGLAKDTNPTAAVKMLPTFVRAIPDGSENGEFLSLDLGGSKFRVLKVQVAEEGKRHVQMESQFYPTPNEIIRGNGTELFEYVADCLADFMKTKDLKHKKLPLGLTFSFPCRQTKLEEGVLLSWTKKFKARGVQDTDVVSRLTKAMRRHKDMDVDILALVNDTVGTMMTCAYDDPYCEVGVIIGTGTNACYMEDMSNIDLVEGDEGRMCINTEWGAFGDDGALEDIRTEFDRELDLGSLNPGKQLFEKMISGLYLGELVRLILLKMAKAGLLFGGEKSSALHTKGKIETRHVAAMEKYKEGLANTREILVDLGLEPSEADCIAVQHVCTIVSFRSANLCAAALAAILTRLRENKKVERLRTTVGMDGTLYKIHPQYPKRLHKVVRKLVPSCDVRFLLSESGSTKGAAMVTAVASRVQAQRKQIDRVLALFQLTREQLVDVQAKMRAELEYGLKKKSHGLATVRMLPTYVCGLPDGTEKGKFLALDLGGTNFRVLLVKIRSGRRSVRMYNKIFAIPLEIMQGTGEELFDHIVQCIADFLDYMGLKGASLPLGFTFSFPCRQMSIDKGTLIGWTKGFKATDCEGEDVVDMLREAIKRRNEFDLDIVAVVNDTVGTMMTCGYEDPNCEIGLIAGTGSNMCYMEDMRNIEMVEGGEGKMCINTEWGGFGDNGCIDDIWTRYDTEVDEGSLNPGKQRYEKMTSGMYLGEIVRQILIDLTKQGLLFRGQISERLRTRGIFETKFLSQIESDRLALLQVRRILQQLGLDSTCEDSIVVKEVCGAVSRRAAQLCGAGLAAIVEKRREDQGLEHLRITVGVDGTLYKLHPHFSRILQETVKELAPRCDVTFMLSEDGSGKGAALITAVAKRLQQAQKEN
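Test system: Recombinant HKDC1 (HK5) hexokinase enzyme, produced in-house | Input: HKDC1 at 5 µg/mL | Buffer or medium: Tris pH 8.0 buffer with MgCl2, Tween-20, BSA, BME | Schedule: 90 min reaction incubation at room temperature, dark | Technique: Resazurin-to-resorufin fluorescence via G6PDH and diaphorase coupling, 525/613 nm | Controls: DMSO wells with and without enzyme mix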
Diaph act CS: counter-screen for diaphorase-based assays: diaphorase activators and chemical reducers; Diaphorase/resazurin coupled assay, resorufin fluorescence, 16 min; hits give high values; 1 = vehicle wells, 0 = NADH-free wells; activation factor at 20 µM; 190,000 compounds, 0.005% hits;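 active = diaphorase activity raised at least twofold by the compound at 20 µM; inactive = activation factor below 2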
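Material: Purified diaphorase enzyme from Clostridium kluyveri | Buffer or medium: 50 mM HEPES pH 7.4 with 4.542 mM MgCl2, 0.005% Tween 20 | Times: 16 min enzyme reaction, ambient temperature | Signal: Red resorufin fluorescence at 544/590 nm excitation/emission | Measure: Increased resorufin signal from activators or reducing compounds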
Starred values were filed as active, the others as inactive; · = no result given.

SMILES | G6PDH CS | Diaph inh CS | Arbovirus inh | HKDC1 inhibitor | Diaph act CS
CCOc1ccc(N=Nc2c(=O)[nH]n3c(=O)c4c([nH]c23)CCCC4)cc1 | 6.6 | 43.5 | 59.6* | 22.7 | 0.6
COc1ccc2cc(-c3cc(C(=O)O)c4ccccc4n3)ccc2c1 | 1.0 | 7.4 | 34.2* | 9.2 | 0.9
Cc1ccc(O)c(N)c1 | · | · | · | -0.2 | ·
CCOc1cc(Br)cc(/C=C2\SC(=Nc3ccccc3)NC2=O)c1O | · | · | · | 17.2 | ·
FC(F)Oc1cccc(NC(=S)N2CCN(c3ccccn3)CC2)c1 | 0.5 | 69.6* | -0.1 | -6.2 | 0.3
CN1CCC(CC(C(=O)N2CCCC2)(c2ccccc2)c2ccccc2)C1 (stereo not drawn) | · | · | · | 0.7 | ·
COc1ccc(CNc2cc(NCCCO)c([N+](=O)[O-])c3nonc23)cc1 | 29.5 | 60.7* | 11.9 | 17.9 | 0.4
Nc1c2c(nc3ccc(Br)cc13)N(c1ccccc1)CC2 | -0.1 | 25.9 | 8.0 | -7.2 | 0.7
COc1ccc(-c2csc(NC(=O)c3ccco3)n2)cc1 | 5.7 | 3.0 | 65.3* | 2.6 | 1
O=C(CSc1nnc(Nc2ccccc2F)s1)NC1CC1 | · | · | · | -0.9 | ·
Clc1ncnc2scc(-c3ccccc3)c12 | -5.1 | 6.9 | -0.4 | -4.2 | 0.9
O=[N+]([O-])c1ccccc1C1Nc2cccc3cccc(c23)N1 | -18.4 | 56.9* | 0.1 | 29.6 | 0.4
O=c1c(OC2OC(CO)C(O)C(O)C2O)c(-c2ccc(O)c(O)c2)oc2cc(O)cc(O)c12 (stereo not drawn) | 41.2 | 61.7* | 1.5 | -0.4 | 0.4
COC(=O)c1ccc(-n2c(C)cc(C(=O)CCl)c2C)cc1 | 1.9 | -3.2 | -33.5 | 26.3 | 1
Nc1ccc(N)c(C(=O)O)c1 | · | · | · | 36.0* | ·
Cc1cc(Cl)ccc1N=c1ssnc1Cl | 2.2 | 2.8 | 8.7 | -36.7 | 1
COc1ccc(C(=O)NCCNC(=O)c2cnccn2)cc1OC | · | · | · | -2.5 | ·
CC1=C(C(=O)OCc2ccc3c(c2)OCO3)C(c2ccccc2)NC(=O)N1 (stereo not drawn) | -0.4 | 27.9 | 3.8 | -6.1 | 0.7
CCOC(=O)C1=C(C)NC(=O)CC1c1cc2c(cc1[N+](=O)[O-])OCO2 (stereo not drawn) | 28.8 | 72.0* | 1.0 | 0.1 | 0.3
Nc1ccc2nc3c(=O)n(CCc4ccccc4)c(=O)[nH]c3nc2c1 | · | · | · | 20.6 | ·
CC(C)CCOc1cccc(OCC(=O)Nc2ccncc2)c1 | · | · | · | 2.4 | ·
O=C(CSc1nc(-c2ccccc2)nc2c1Cc1ccccc1O2)Nc1ccc(C(=O)O)cc1 | -1.4 | 42.0 | 68.3* | 32.2 | 0.6
COC1=C/C(=C/c2c(N)n3nc(-c4ccc(C)cc4)sc3nc2=O)C=CC1=O | 14.7 | 21.0 | 31.9* | 21.6 | 0.8
CC(C)(C)OC(=O)[C@H](Cc1ccccc1)NC(=O)c1nc[nH]c1C(=O)NC1CCN(C(=O)OC(C)(C)C)CC1 | 13.5 | 51.8* | -20.1 | -0.3 | 0.5
S=c1nc(-c2sccc2OCc2ccc(Cl)cc2Cl)[nH][nH]1 | -3.9 | 53.7* | 1.6 | -4.3 | 0.5
SMILES | G6PDH CS | Diaph inh CS | Arbovirus inh | HKDC1 inhibitor | Diaph act CS
C=CCN=c1scc(-c2ccco2)n1/N=C/c1ccc(O)c(O)c1O | · | · | · | 22.1 | ·
COc1ccc(-n2nc3cc(C)c(N)c(Br)c3n2)cc1 | 25.4 | 74.0* | -0.3 | 18.5 | 0.3
CC(C)(C)c1ccc(OCCC(=O)Nc2cccc(S(=O)(=O)NC3=NCCCCC3)c2)cc1 | · | · | · | 5.8 | ·
Cc1cc2cc(CCNC(=O)C(=O)c3c[nH]c4ccccc34)c(=O)[nH]c2cc1C | 1.1 | 70.0* | 21.3 | 27.0 | 0.3
Cc1ccccc1CSc1nnc(NC(=O)C2COc3ccccc3O2)s1 (stereo not drawn) | 5.7 | 4.4 | 48.2* | -2.5 | 1
COc1ccc(N(CCCN2C(=O)c3cccc4cccc(c34)C2=O)C(=O)c2cccc(OC)c2)cc1 | -24.3 | 55.5* | -0.5 | 29.5 | 0.4
O=C(O)CCc1nc(-c2ccccc2)c(-c2ccccc2)o1 | 1.2 | 79.8* | 1.5 | · | 0.2
COc1ccccc1NS(=O)(=O)c1ccc(C)c(NC(=O)C2CCCO2)c1 (stereo not drawn) | · | · | · | 0.4 | ·
S=c1nccc(-c2ccc3c(c2)CCO3)[nH]1 | · | · | · | 0.9 | ·
COC1=C(N)C(=O)c2nc(-c3nc(C(=O)O)c(C)c(-c4ccc(OC)c(OC)c4O)c3N)ccc2C1=O | 55.8* | 68.1* | -43.2 | 4.0 | 0.3
CCN1C[C@@H]2[C@@H]3C(=O)N(Cc4ccccc4)C(=O)[C@@H]3[C@](CC)(C1=O)N2C(=O)c1ccc(Cl)c(Cl)c1 | · | · | · | 0.4 | ·
Cc1occc1-c1nnc(SCC(=O)Nc2ccccc2)n1C | 5.8 | 77.9* | -1.1 | 0.9 | 0.2
O=C(O)c1cc(C(=O)O)cc(-c2ccc(/C=c3/sc4nc5ccccc5n4c3=O)o2)c1 | -0.9 | 97.6* | 21.2 | 23.9 | 0
CCOC(=O)N1CCc2c(sc3c2c(=O)n(Cc2ccccc2)c(=O)n3Cc2ccc(C)cc2)C1 | 9.0 | 8.1 | -1.9 | -1.3 | 0.9
COc1ccc(NC(=O)CSc2ccc(-c3cccnc3)nn2)cc1 | · | · | · | 8.1 | ·
O=C(c1ccc(S(=O)(=O)N2CCC(c3nc4ccccc4[nH]3)CC2)cc1)N1CCOCC1 | -2.1 | 64.5* | -0.6 | 2.8 | 0.4
O=C(O)C(Cc1ccccc1)N=Cc1c(O)c2ccccc2oc1=O (stereo not drawn) | 7.4 | 15.0 | 31.2* | -7.9 | 0.8
CCOC(=O)C1CCCN(C(=O)c2cc(S(=O)(=O)N3CCCCC3)ccc2Cl)C1 (stereo not drawn) | · | · | · | -6.0 | ·
S=c1[nH]nc(-c2ccco2)n1/N=C/C=C/c1ccccc1 | 1.4 | 57.2* | 6.9 | 1.8 | 0.4
COc1ccc(CCN2CC(C(=O)OCC(=O)N(C)CC(=O)Nc3ccccc3Cl)CC2=O)cc1OC (stereo not drawn) | · | · | · | 4.5 | ·
Cc1cccc(CSc2nc3c(c(-c4cccs4)c2C#N)CN(C)CC3)c1 | -0.5 | 58.4* | 7.6 | -2.8 | 0.4
O=[N+]([O-])c1cc(-c2ncccn2)c([N+](=O)[O-])s1 | 3.3 | 50.8* | -34.4 | 9.5 | 0.5
CC(=O)C1N=NCC1c1ccccc1 (stereo not drawn) | · | · | · | 0.1 | ·
C(=Nc1cccc2c(N=Cc3ccco3)cccc12)c1ccco1 | 10.9 | 81.3* | -14.0 | -7.0 | 0.2
COc1cc(C(=O)NNC(=S)NC(=O)c2ccc(Cl)cc2)cc(OC)c1OC | 4.8 | 61.1* | -22.0 | -14.0 | 0.4
CCOC(=O)c1nn(-c2ccc(Cl)cc2)c2nc(Nc3ccccc3)cc(=O)n12 | 1.2 | 8.0 | 41.9* | -8.3 | 0.9
O=[N+]([O-])c1c(NCCCO)cc(Sc2ccc(Cl)cc2)c2nonc12 | 11.3 | 54.1* | -15.7 | 13.9 | 0.5
O=C(COC(=O)Cc1ccccc1F)Nc1ccc(F)cc1F | -3.7 | 22.9 | 0.9 | 0.4 | 0.8
Cc1cc(C)n2nc(SC(C)C(=O)Nc3ccc(Cl)cn3)nc2n1 (stereo not drawn) | 3.5 | 65.7* | 14.9 | 25.0 | 0.3
CCOc1ccc(N=Nc2c(=O)[nH]n3c(=O)cc(C)[nH]c23)cc1 | 6.6 | 25.7 | -6.1 | 11.0 | 0.7

Compound activity (PubChem BioAssay)
